# Only some compounds are listed: those with a hit (about 29% of all), similar ones and a draw of the others.
# tolC growth inh – blocks growth of E. coli BW25113 tolC mutant | OD615 | growth inhibition, % at 10 µM (by protocol) | 65,000 compounds, 2.2% hits | AID 573;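 active = growth inhibition at or above a cutoff equal to the mean over every tested compound plus 3 SD, cut at about 60% in these data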;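 note: growth measured after 20 h incubation at 37 °C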
#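 Test system: E. coli BW25113 ΔtolC::kan bacteria | Medium: Kanamycin-containing LB broth (50 µg/mL) | Dosing: One dose of 10 µM final | Times: 20 h incubation with compound, 37 °C | Detection: Optical density read at 615 nm | Read-out basis: Percent growth inhibition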
# E coli WT exp – blocks growth of wild type E. coli BW25113 | OD600 absorbance | growth inhibition, % at 100 µM | 98,000 compounds, 0.15% hits | AID 710;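 active = growth inhibition above about 50% at one test dose, limit read from the data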;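 note: growth measured after 20 h incubation at 37 °C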
# CYP2C19 inhib – human CYP2C19 inhibition; P33261; CYP2C19 Supersomes, luciferin-H EGE luminescence, 30 min; inhibition, % at 5 µM; 96,000 compounds, 21% hits;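 active = CYP2C19 inhibition above a set limit at 5 µM in the primary screen, cut at about 50% in these data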;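 note: plate controls were negative control wells for no effect and 2.5 mM tranylcypromine positive control for full effect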
# CYP2C9 act – increases human cytochrome P450 2C9 activity | P11712 | recombinant CYP2C9, luciferin-H conversion, luminescence; hits give high values; factor 1 = untreated enzyme, 0 = blocked | activation factor at 5 µM | 96,000 compounds, 1.4% hits | AID 1024;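 active = activation factor of 2 or more for CYP2C9 at a 5 µM dose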;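 note: 0 = sulfaphenazole-blocked wells and 1 = vehicle-only wells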
# Target sequence (P11712 whole entry, looked up): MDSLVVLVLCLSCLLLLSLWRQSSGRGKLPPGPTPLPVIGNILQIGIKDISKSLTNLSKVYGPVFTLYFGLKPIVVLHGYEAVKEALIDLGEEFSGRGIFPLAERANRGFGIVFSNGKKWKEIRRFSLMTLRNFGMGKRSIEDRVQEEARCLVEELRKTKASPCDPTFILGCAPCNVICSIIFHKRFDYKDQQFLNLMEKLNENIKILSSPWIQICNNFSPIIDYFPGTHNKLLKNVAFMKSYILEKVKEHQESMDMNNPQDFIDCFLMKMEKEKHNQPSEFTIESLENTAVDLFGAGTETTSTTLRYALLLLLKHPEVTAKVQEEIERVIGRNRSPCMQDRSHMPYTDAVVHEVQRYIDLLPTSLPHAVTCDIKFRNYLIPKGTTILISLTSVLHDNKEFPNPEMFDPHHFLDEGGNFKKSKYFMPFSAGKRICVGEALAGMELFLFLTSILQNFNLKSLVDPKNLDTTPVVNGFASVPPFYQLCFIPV
# CYP2C9 inh – blocks human cytochrome P450 2C9; CYP2C9 Supersomes, luciferin-H conversion, luminescence; 96,000 compounds, 20% hits; AID 777; inhibition, % at 5 µM;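 active = blocking of liver enzyme CYP2C9 beyond about 50% at 5 µM, limit read from the data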
# CYP2C19 activ – activators of human cytochrome P450 2C19; P33261; recombinant CYP2C19, luciferin-H EGE luminescence; hits give high values; 0 = fully inhibited enzyme, 1 = untreated enzyme; activation factor at 5 µM; 96,000 tested, under 10 active; AID 1025;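 active = activation factor of at least 2 at 5 µM in the primary screen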;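 note: 0 = wells with 2.5 mM tranylcypromine and 1 = vehicle-only wells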
# An asterisk follows results filed as active; . = not tested or not shown.
SMILES,tolC growth inh,E coli WT exp,CYP2C19 inhib,CYP2C9 act,CYP2C9 inh,CYP2C19 activ
O=C(COC(=O)c1ccc(Br)o1)NCC1CCCO1 (stereo not given),.,-2,3,0.9,5,1
Cc1ccc(NC(=O)/C(=C\C=C\c2ccccc2)NC(=O)c2ccccc2)cc1,.,-5,46,0.3,68*,0.5
CC(C)CCOc1ccc(C(=O)CCNC(C)C(=O)O)cc1 (stereo not given),-19,-1,6,0.9,9,0.9
CCC(C)NC(=O)c1cc2cc3ccc(OC)cc3nc2s1 (stereo not given),.,-5,76*,0.2,84*,0.2
CC(=O)Nc1ccc(S(=O)(=O)NC(CC(=O)NCCC2=CCCCC2)C(C)C)cc1 (stereo not given),-13,-2,95*,0.7,32,0.1
CCn1c(C(=O)OC)cc2c1ccn2-c1ccc(F)cc1,96*,4,25,0.9,11,0.7
Cc1ccc2nc(NC(=O)C3CCN(S(=O)(=O)c4cccc5nsnc45)CC3)sc2c1,30,.,.,.,.,.
CCCCCCCCCC(=O)N/N=C/c1ccc(C)s1,.,-2,77*,0.3,74*,0.2
COC(=O)c1c(C)[nH]c(C)c1-c1ccc(C)cc1,.,0,82*,0.6,38,0.2
C=CCNC(=O)c1c2c(nc3ccccc13)-c1ccccc1CC2,.,-6,23,0.4,62*,0.8
CCCN(CCC)CCCOC(=O)c1ccc(Cl)cc1Cl,.,13,11,0.9,9,0.9
COc1cccc(S(=O)(=O)NCc2ccc(C(=O)Nc3ccc(C)cc3)cc2)c1,.,-2,8,1.1,-5,0.9
Cc1nc(S(=O)(=O)c2ccc(Cl)cc2)c(NCc2ccccc2)o1,19,-4,40,1,3,0.6
Cc1ccc(C)c(N2CCN(S(=O)(=O)c3ccc4[nH]c(=O)c(=O)[nH]c4c3)CC2)c1,31,-17,16,0.3,66*,0.8
CCCCNC(=O)CCCn1c(=S)[nH]c2cc3c(cc2c1=O)OCO3,-11,-7,15,0.4,59*,0.9
Cc1cc2cc(CN3C(=O)c4ccccc4C3=O)ccc2n1C,4,.,.,.,.,.
COc1ccc(-n2nnc3c(=O)n(C/C=C/c4ccccc4)cnc32)cc1,-1,-14,-1,0.8,20,1
CSc1nc(-c2ccccc2)nc(SC)c1C(C)=O,7,-8,11,1.1,-12,0.9
Cc1ccc(Cn2cc(SCC(=O)Nc3nccs3)c3ccccc32)cc1,.,-13,-10,0.1,91*,1.1
O=C(NCCc1ccc(Cl)cc1)C1CCN(S(=O)(=O)c2cccs2)CC1,.,4,84*,0.2,79*,0.2
O=C(Nc1nc2ccccc2n1CCOc1ccc(Cl)cc1)c1ccco1,77*,1,2,0.9,10,1
O=C(CN(Cc1ccccc1)S(=O)(=O)c1ccc2c(c1)OCCO2)Nc1ccc2c(c1)OCCO2,24,-3,43,0,96*,0.6
CS(=O)(=O)N1N=C(c2ccc(Br)cc2)CC1c1cccs1 (stereo not given),.,-24,92*,0.6,35,0.1
CCOC(=O)c1cc2c(=O)n3ccccc3nc2n(CCOC)c1=NC(=O)c1ccncc1,6,-3,19,0.9,6,0.8
CN(C)/C=N/c1cnc(C(=O)c2ccc(Cl)cc2)n1C,1,5,60*,0.7,32,0.4
SMILES,tolC growth inh,E coli WT exp,CYP2C19 inhib,CYP2C9 act,CYP2C9 inh,CYP2C19 activ
Cc1ccc(OCC(=O)Sc2ccc(C)cc2)cc1,.,-8,52*,0.5,46,0.5
O=C(O)C1CCC(CNCc2cccnc2)CC1 (stereo not given),-25,.,.,.,.,.
Cc1ccc(C(=O)NCCSC(C)(C)C)cc1,.,5,68*,0.6,45,0.3
O=S(=O)(c1cccc2cccnc12)N1CCc2ccccc21,-3,-6,10,1.2,-19,0.9
Brc1ccc(Oc2nsnc2N2CCOCC2)cc1,36,3,89*,0.8,24,0.1
Cc1cc(NS(=O)(=O)c2ccccc2)c(C)c(Cl)c1O,17,1,99*,2.8*,-182,0
COc1ccc(-c2nc3ccc(N4CCCC4)cc3c(=O)[nH]2)cc1OC,.,-6,-5,1,4,1
Cc1nc(-c2ccccc2)sc1-c1nc(-c2cccs2)ncc1S(=O)(=O)c1ccccc1,.,-12,17,0.4,62*,0.8
c1c2c(cc3sc(N4CCCCC4)nc13)OCO2,13,6,84*,0.8,18,0.2
Cc1ccc2[nH]c3c(=O)n(CCN4CCNCC4)cnc3c2c1,-31,5,0,1,4,1
CCOc1ccc(C(=O)NCCCn2ccnc2)cc1,-14,-1,93*,0.8,25,0.1
O=C(CC(c1ccc(F)cc1)c1ccco1)N1CCCC1 (stereo not given),2,-2,78*,0.8,17,0.2
COc1ccc(OC)c(S(=O)(=O)NCC2CCCO2)c1 (stereo not given),2,-8,20,1,2,0.8
Cc1cc(C)c(NC(=O)c2ccc(S(=O)(=O)N(C)C)cc2)c(C)n1,-9,9,23,1,1,0.8
Cc1cc(C)n(-c2ccc(C(=O)Nc3ccc4c(c3)OCO4)cc2)n1,.,0,34,0.6,38,0.7
Cc1cc(S(=O)(=O)NC(C)C)ccc1OCC(=O)N1CCOCC1,.,3,12,0.7,29,0.9
Cc1ccc(/C=N\NC(=O)c2cc(OCC(F)(F)F)ccc2OCC(F)(F)F)cc1,.,-6,4,0.8,21,1
CCOc1cc(CNc2ccccc2SC)ccc1O,0,4,67*,0.7,32,0.3
O=C1c2cc(S(=O)(=O)NCCCO)ccc2-c2ccc(S(=O)(=O)NCCCO)cc21,.,-2,4,0.4,58*,1
CCCCn1c(-c2nn(C)c(C)c2Cl)n[nH]c1=S,.,0,19,0.8,18,0.8
Cc1ccc(NC(=O)c2ccc(-n3cncn3)c([N+](=O)[O-])c2)cc1,.,10,100*,0.1,91*,0
Cc1ccccc1OC(C)c1nc(-c2ccccc2)no1 (stereo not given),22,-3,70*,0.3,73*,0.3
CCN1CCN(Cc2ccc(NC(=O)Nc3cccs3)cc2)CC1,-12,4,-30,1.2,-22,1.3
COCCCn1c(SCC(=O)N2CCc3ccccc32)nnc1-c1ccoc1C,-3,.,.,.,.,.

# Screening results from PubChem.
